# Bioassay records: PubChem BioAssay, several laboratories
# The list is not random: actives were taken first. Their share in the collection is about 5%.
# Mdm2-MdmX inh: human Mdm2/MdmX binding inhibition | O15151+Q00987 | SaOS-2 split-luciferase Mdm2/MdmX complementation, luminescence | inhibition, % at 8 µM | hit rate 3% among 330,000 | AID 485346;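 active = inhibition of at least 50% at 8 µM in the primary screen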
# Target sequence (O15151 whole entry, looked up): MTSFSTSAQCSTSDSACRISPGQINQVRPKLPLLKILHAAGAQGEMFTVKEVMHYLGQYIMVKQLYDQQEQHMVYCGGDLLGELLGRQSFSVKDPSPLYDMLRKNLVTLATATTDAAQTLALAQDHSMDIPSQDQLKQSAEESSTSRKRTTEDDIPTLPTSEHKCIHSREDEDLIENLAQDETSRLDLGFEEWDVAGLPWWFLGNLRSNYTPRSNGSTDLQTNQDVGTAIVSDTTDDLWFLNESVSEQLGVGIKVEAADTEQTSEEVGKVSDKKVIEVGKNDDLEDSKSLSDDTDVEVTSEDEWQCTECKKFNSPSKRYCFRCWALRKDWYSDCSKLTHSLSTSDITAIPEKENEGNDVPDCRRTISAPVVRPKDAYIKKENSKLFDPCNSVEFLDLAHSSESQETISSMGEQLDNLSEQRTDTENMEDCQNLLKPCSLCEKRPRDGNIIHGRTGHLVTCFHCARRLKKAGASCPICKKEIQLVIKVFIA
# Target sequence (Q00987 whole entry, looked up): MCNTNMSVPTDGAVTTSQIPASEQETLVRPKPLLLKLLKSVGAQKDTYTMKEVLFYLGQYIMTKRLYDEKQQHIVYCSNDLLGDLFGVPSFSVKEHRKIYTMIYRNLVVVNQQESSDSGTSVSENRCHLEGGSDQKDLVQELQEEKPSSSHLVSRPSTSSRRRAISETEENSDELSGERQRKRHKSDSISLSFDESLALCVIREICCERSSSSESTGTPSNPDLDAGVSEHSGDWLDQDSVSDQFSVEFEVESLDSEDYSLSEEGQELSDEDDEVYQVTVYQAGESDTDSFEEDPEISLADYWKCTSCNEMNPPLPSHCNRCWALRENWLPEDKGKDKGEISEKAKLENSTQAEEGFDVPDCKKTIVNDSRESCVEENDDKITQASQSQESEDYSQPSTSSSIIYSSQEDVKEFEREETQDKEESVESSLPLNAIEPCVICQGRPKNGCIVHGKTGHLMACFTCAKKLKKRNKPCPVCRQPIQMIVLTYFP
# Beta apoptosis: beta cell apoptosis inhibition. protection from apoptosis, % (test concentration not listed). INS-1E cytokine-induced death, ATP luminescence, 48 h; percent of positive-control rescue, neutral wells zero. hit rate 0.8% among 300,000;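 active = Every replicate reaches about 75%, or at least half do and their mean reaches it too, limit read from the data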;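 also: 0% = cytokine-treated negative control wells and 100% = positive control rescue; higher means more ATP so stronger rescue from cytokine killing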
# T cruzi inh: T. cruzi replication inhibition; AID 1885; hit rate 1.4% among 300,000; T. cruzi beta-gal in NIH3T3, luminescence, 90 h; inhibition, % (no concentration beside the values);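 active = mean inhibition across valid replicates above about 55%, limit read from the data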;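 also: signal also drops with host cell toxicity which is not excluded here; 0% = plate median of DMSO wells and 100% = zero luminescence signal; higher percent means less beta-gal luminescence so fewer parasites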
#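 Material: NIH/3T3 host cells with β-galactosidase reporter T. cruzi; Input: 5,000 host fibroblasts per well; Medium: DMEM, 2% fetal bovine serum; Compound: 50 nL DMSO compound solution per well; Schedule: 3 h host attachment, then at least 90 h co-culture; Detection: luminescent β-galactosidase signal after 60 min lysis.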
# UPR XBP1 act: activators of adaptive arm of unfolded protein response (XBP1); CHO-XBP1 luciferase reporter, IRE1-XBP1 UPR activation, luminescence; percent of tunicamycin response, DMSO as zero; hit rate 0.33% among 330,000; AID 463104; activation, % at 20 µM;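 active = versus positive control, 20 µM dose yields 30% or more activation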;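 also: 100% = tunicamycin at 10 µg/mL and 0% = DMSO only wells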
#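 Material: CHO cell line with stable XBP1 luciferase reporter; schedule: 16-18 h cell attachment at 37 °C, then 6 h compound exposure; signal: glow luminescence from Steady-Glo reagent; medium: serum-containing F12 medium, 10% FBS; benchmarks: tunicamycin 10 µg/mL and vehicle-only wells; read-out: percent activation relative to tunicamycin reference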
# CSC inhib: cancer stem cell inhibition. AID 2717. cancer stem cell-like cells viability, luminescence. inhibition, % at 7.5 µM. hit rate 1.1% among 300,000; in the data active = inhibition above about 75%; tested in HMLE shEcad cells
# UPR CHOP act: activators of apoptotic arm of unfolded protein response (CHOP) | CHO-CHOP luciferase reporter, UPR activation, luminescence; percent of tunicamycin response over DMSO baseline | activation, % at 10 µM | hit rate 0.34% among 330,000 | AID 449763;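 active = at 10 µM dose, activation of 40% or more, normalized to positive control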;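 also: 100% = tunicamycin at 10 µg/mL and 0% = DMSO alone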
#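 System: CHO-CHOP luciferase reporter cell line; amount: 500 cells/well; buffer or medium: F12 medium containing 10% fetal bovine serum; incubation: 6 h compound exposure at 37 °C after overnight seeding; measured by: luciferase luminescence after 10 min with Steady-Glo reagent; evaluation: % reporter activation, DMSO baseline versus tunicamycin full activation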
# Active calls of the source: *; · = no result shown.
SMILES,Mdm2-MdmX inh,Beta apoptosis,T cruzi inh,UPR XBP1 act,CSC inhib,UPR CHOP act
CNCc1c(OCc2ccccc2)ccc2ccccc12,29.8,5.6,18.0,-5.2,-6.2,-0.6
CCOc1ccc(OCc2cccc(C(=O)N3CCCC3)c2)cc1,10.8,2.7,3.7,-5.2,-11.6,-4.2
CCOc1ccc(C(=O)Nc2ccc(NC(=O)c3ccco3)c(Cl)c2)cc1Br,3.6,5.0,-24.2,3.2,5.6,1.5
COc1ccc(C)cc1NC(=O)c1ccc(NS(=O)(=O)c2cccs2)cc1,7.8,3.9,2.4,-2.4,11.3,-1.4
CCc1ccc(CN2CCC(n3nccc3NC(=O)C3CCCC3)CC2)cc1,26.8,1.4,38.4,-6.7,0.8,-0.4
Cc1nc(SCc2nc3ccc(C(F)(F)F)cc3[nH]2)c2oc3ccccc3c2n1,49.1,16.4,·,0.2,103.6*,-1.8
CN(CC(=O)Nc1cccc(F)c1)C(=O)c1cn(-c2ccccc2)nc1-c1ccc(Cl)cc1,26.1,18.2,·,-1.1,102.0*,0.3
O=C(CSc1nnc(Cn2nnc3ccccc32)o1)N(Cc1ccc(F)cc1)c1ccccc1,12.9,108.7*,12.8,-8.0,39.8,5.3
COc1ccc(N2CCN(C(=O)c3ccc(CS(=O)c4cccc(C)c4)o3)CC2)cc1 (stereo not drawn),27.2,-5.6,-4.1,-7.4,-5.3,0.1
Cc1cccc[n+]1CC(=O)/C=C1\N(C)c2ccccc2C1(C)C,-0.9,14.5,10.1,1.5,31.2,-1.1
COc1cccc(NC(=O)Nc2ccc(C)c(Cl)c2)c1,-43.6,11.6,60.7*,-0.1,16.3,7.6
C=CCN1C2CCCC1CC(NC(=O)Nc1cc(C)cc(C)c1)C2 (stereo not drawn),-16.8,·,20.3,0.3,7.1,-1.0
O=[N+]([O-])c1cccc(-c2cn3nc(-c4ccccc4)c(-c4ccccc4)nc3n2)c1,5.5,97.9*,6.9,1.8,-3.9,2.6
CCn1cc(C(c2ccccc2)C(C(C)=O)[N+](=O)[O-])c2ccccc21 (stereo not drawn),17.6,1.9,19.8,-3.1,19.7,-0.7
COc1ccc(-c2cn(CCc3c[nH]c4ccccc34)nn2)cc1,-15.4,1.4,-9.2,-1.5,96.2*,3.1
Cc1c(-c2cccc(NC(=O)c3ccco3)c2)nc2ncccn12,20.4,3.2,65.1*,-0.3,-0.7,-0.3
O=C(c1cc(COc2ccc(F)cc2Cl)on1)N(Cc1ccncc1)CC1CCCO1 (stereo not drawn),20.5,1.5,69.6*,-1.5,-8.7,-0.3
COc1ccc(/C=C2\SC(=S)N(CCCC(=O)N3CCN(C)CC3)C2=O)cc1,25.7,-20.7,59.8*,-3.4,30.3,-1.6
COc1ccc(OC)c(/C=C2\S/C(=N/NC(=O)c3ccc4ccccc4c3)NC2=O)c1,·,-0.4,3.3,·,106.2*,·
O=C(C1CCC1)N1CCc2cc(S(=O)(=O)Nc3ccc4c(c3)OCCO4)ccc21,-24.9,78.6*,6.6,-2.6,-5.7,4.2
CCOC(=O)c1cc(CC)sc1NC(=O)COC(=O)c1cc[n+]([O-])cc1,-16.0,-1.4,-0.4,-0.5,-8.8,0.0
CCN1C(=O)[C@H]2[C@@H](c3ccc(-c4cccc(Cl)c4)cc3)N[C@@](Cc3ccccc3)(C(=O)OC)[C@H]2C1=O,34.2,-0.8,55.3*,-3.5,12.2,2.7
COC(=O)C1CCCCN1C(=O)c1cc(COc2cccc3cnccc23)on1 (stereo not drawn),49.5,101.3*,0.8,-4.6,3.4,4.0
CCN(CC)CCN(Cc1cc2cc(C)cc(C)c2[nH]c1=O)C(=S)NCc1ccco1,-11.8,-0.2,27.0,-2.5,0.7,1.0
CNC(=S)Nc1ccc(Nc2ccccc2)cc1,6.9,3.6,-26.1,-0.9,·,2.1
SMILES,Mdm2-MdmX inh,Beta apoptosis,T cruzi inh,UPR XBP1 act,CSC inhib,UPR CHOP act
CC1OC23CCCCC2C(C#N)(C(=N)O3)C1(C#N)C#N (stereo not drawn),9.8,·,-2.9,-1.5,-19.7,0.6
Cc1cccc(NC(=O)CSc2nc3ccccc3nc2N2CC(C)OC(C)C2)c1 (stereo not drawn),24.1,3.8,17.6,-1.5,6.5,-1.2
COc1ccc(CCC(=O)NNC(=O)c2ccccn2)cc1OC,44.3,·,·,1.0,·,1.1
Cc1ccc(NC(=O)C2CCCN(S(=O)(=O)c3cccc4cccnc34)C2)cc1 (stereo not drawn),16.4,-5.1,-0.9,-1.9,-1.4,-0.7
CCCC(CCC)C(=O)Nc1c[nH]c(=O)[nH]c1=O,-4.4,0.5,-8.3,-2.8,-13.3,0.0
c1ccc(N2CCN(CC3CCCCC3)CC2)cc1,12.9,138.6*,-5.7,-1.3,97.3*,-0.3
Cc1ccc(C)c(NC(=O)COC(=O)c2cc3ccccc3oc2=O)c1,-17.1,0.4,·,-1.3,·,-1.1
COCCn1c(SCC(=O)Nc2cc(C(C)(C)C)nn2-c2ccccc2)nc2ccccc2c1=O,4.7,3.5,6.6,-0.1,2.6,1.5
Nc1c(Cl)c(Cl)nc(C(=O)OCC(=O)NCc2ccccc2)c1Cl,5.8,-2.7,·,-2.8,-4.8,0.1
CN(C)c1ccc(-c2n(C)c3ccccc3[n+]2C)cc1,8.8,·,73.0*,0.3,·,1.8
C/C(CCN1CCCCc2nc(C)c(C)cc21)=N\O[C@@H](C)CN1CCCCc2nc(C)c(C)cc21,-14.1,-6.7,11.3,-4.6,30.1,3.0
O=C1CCC[C@@H]2Cc3[nH]c4c(Cl)ccc(Cl)c4c3[C@@H]3CCN1[C@H]23,27.4,-9.0,63.8*,-1.2,3.7,3.1
CCOC(=O)c1ccc(N2C(=O)CC(Nc3ccc(CCO)cc3)C2=O)cc1 (stereo not drawn),16.6,-0.7,-14.3,0.7,-5.0,1.6
COC(=O)C1=C(C(=O)OC)[C@@H]2Nc3ccccc3[C@@]23C[C@@H](C(=O)OC)N(C(=O)c2ccco2)C3=N1,11.3,-21.8,-8.1,0.2,-14.8,2.0
CCN(CC)CCOCCOc1cc(C)c(Cl)c(C)c1,-0.4,-3.3,63.8*,-2.7,88.7*,-0.4
Nc1nc(Cl)nc2c1ncn2[C@@H]1O[C@H](CO)[C@@H](O)[C@H]1O,25.1,-2.1,12.4,-5.4,-8.8,-2.1
O=C(NCC(c1cccnc1)N1CCN(c2ccccc2)CC1)C1CCCCC1 (stereo not drawn),23.1,3.5,56.4*,-0.4,-1.5,0.4
CC(C)(O)c1ccccc1CC[C@@H](SCC1(CC(=O)O)CC1)c1cccc(/C=C/c2ccc3ccc(Cl)cc3n2)c1,18.7,-2.7,-1.7,-7.3,96.9*,2.6
CCn1c(C)c(/C=N/Nc2nc3ccccc3s2)c2ccccc21,23.9,·,69.4*,3.2,·,5.0
CC(CNC(=S)Nc1cc(F)cc(F)c1)CSc1ccc(Cl)cc1 (stereo not drawn),24.6,12.9,7.1,-0.7,86.9*,-1.2
Oc1nc(Nc2cccc(Cl)c2)sc1/C=C1\C=Nc2ccccc21,-0.4,-3.2,-5.1,-2.1,108.7*,4.6
CCOC(=O)c1cnc(-n2nc(C)cc2C)nc1NCCO,9.4,-4.5,-14.6,-0.1,·,-1.8
CC(C)(C)n1nnnc1C(c1cccnc1)N1CCN(c2cccc(C(F)(F)F)c2)CC1 (stereo not drawn),27.7,0.4,48.7,5.7,-14.9,-2.1
